Measured values gathered from unrelated publications.
Protocols differ between the studies behind these lines.
Target: Muscarinic acetylcholine receptor M5 (CHRM5, Homo sapiens, UniProt P08912)
Concentration: 10 µM
Sequence (P08912 1-532, as in one of the studies): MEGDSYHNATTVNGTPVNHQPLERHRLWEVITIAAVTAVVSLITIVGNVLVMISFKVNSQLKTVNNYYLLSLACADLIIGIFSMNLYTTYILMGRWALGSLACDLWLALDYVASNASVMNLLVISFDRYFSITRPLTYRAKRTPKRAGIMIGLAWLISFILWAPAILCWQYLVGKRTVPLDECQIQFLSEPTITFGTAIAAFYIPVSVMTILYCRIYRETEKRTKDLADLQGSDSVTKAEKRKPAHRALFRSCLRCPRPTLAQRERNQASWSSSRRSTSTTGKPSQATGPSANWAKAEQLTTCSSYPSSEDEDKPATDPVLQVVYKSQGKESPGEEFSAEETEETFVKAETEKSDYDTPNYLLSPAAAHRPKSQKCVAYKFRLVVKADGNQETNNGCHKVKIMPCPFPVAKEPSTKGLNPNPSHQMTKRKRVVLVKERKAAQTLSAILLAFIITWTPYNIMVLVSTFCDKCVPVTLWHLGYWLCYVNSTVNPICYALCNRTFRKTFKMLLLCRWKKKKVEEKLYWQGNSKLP

| Structure (SMILES) | assay | inhibition [%] |
| --- | --- | --- |
| CN(C(=O)n1cnc(-c2ccc[n+]([O-])c2)c1)C1CCCCC1 | cell-free assay | 8.59 |
| O=C(c1ccc(Cl)cc1)N(Cc1ccccc1)C1CCCCC1 | cell-free assay | -9.6 |
| CO[C@@H](C)c1c(Nc2ccc([C@H](N(C)C(=O)C3CCS(=O)(=O)CC3)C(F)(F)F)cc2)cnc2cc(Cl)nn12 | ligand displacement | 14.6 |
| CCN(CC)c1ccc(C2Nc3ccc(C(=O)c4ccccc4)cc3NC3=C2C(=O)CC(C)(C)C3)cc1 (centres unmarked) | ligand displacement, radioligand | 20 |
| N#Cc1cc(Cn2c(N3CCCC3)nc3ccccc32)ccc1F | ligand displacement | 10.9 |
| CNC(=N)NCCC[C@H](NC(=O)[C@H](CC(C)C)NC(=O)NNC(=O)[C@H](Cc1ccccc1)NC(=O)[C@H](CO)NC(=O)[C@H](CC(N)=O)NC(=O)[C@@H](Cc1ccncc1)NC(=O)[C@H](N)Cc1ccc(O)cc1)C(=O)N[C@@H](Cc1ccccc1)C(N)=O | ligand displacement | 14.9 |
| COc1cc(NC(C)=O)c(Cl)cc1C(=O)Nc1nccs1 | cell-free assay | -6.1 |
| CCCNc1nc2ccccc2n1Cc1ccc(Cl)cc1 | ligand displacement | 14.5 |
